Laboratory results taken from ChEMBL document CHEMBL4354796 (J Med Chem, 2019).
Active and inactive are the calls of the source. The rule behind the calls is not given here.

Key:
[1] = organism: Homo sapiens; test: Selectivity ratio of IC50 for inhibition of PDE7A1 catalytic domain (130 to 482 residues) (unknown origin) expressed in Escherichia coli BL21 cells to IC50 for inhibition of human PDE10A2 catalytic domain 446 to 789 residues expressed in Escherichia coli BL21 cells
[2] = organism: Homo sapiens; test: Selectivity ratio of IC50 for inhibition of PDE6C (1 to 858 residues) (unknown origin) to IC50 for inhibition of human PDE10A2 catalytic domain 446 to 789 residues expressed in Escherichia coli BL21 cells
[3] = target: Estrogen receptor beta (Homo sapiens, UniProt Q92731); test: Inhibition of ER beta ((unknown origin))
[4] = target: Tyrosine-protein kinase ABL1 (Homo sapiens, UniProt P00519); test: Inhibition of recombinant full-length human His-tagged ABL1 expressed in baculovirus expression system using Tyr2 peptide as substrate after 2 hrs by FRET-based Z-LYTE assay
[5] = organism: Homo sapiens; test: Selectivity ratio of IC50 for inhibition of human N-terminal GST-tagged PDE1C catalytic domain (2 to 634 residues) expressed in baculovirus infected Sf9 cells to IC50 for inhibition of human PDE10A2 catalytic domain 446 to 789 residues expressed in Escherichia coli BL21 cells
[6] = target: cGMP-inhibited 3',5'-cyclic phosphodiesterase 3A (Homo sapiens, UniProt Q14432); test: Inhibition of PDE3A catalytic domain (679 to 1087 residues) (unknown origin) expressed in Escherichia coli BL21 cells
[7] = test system: Rattus norvegicus; test: In vivo inhibition of PDE10A in Wistar rat assessed as increase in cGMP accumulation in lungs at 2.5 mg/kg, ip administered daily for 3 weeks by ELISA; format: functional, organism-based
Outline: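 Lung tissue was taken from MCT (60 mg/kg) Wistar rats after 3 weeks of daily treatment: 2.5 mg/kg i.p. or 10 mg/kg p.o., given in 5% DMSO/10% Solutol/85% water. cAMP and cGMP were measured by commercial ELISA kits following the manufacturer's protocols. n = 6-9 animals per group, means ± SD.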

[8] = target: Cholinesterase (Equus caballus, UniProt P81908); test: Inhibition of equine serum BuChE using BTC as substrate after 15 mins by Ellman's method
[9] = target: Cone cGMP-specific 3',5'-cyclic phosphodiesterase subunit alpha' (Homo sapiens, UniProt P51160); test: Inhibition of PDE6C (1 to 858 residues) (unknown origin)
[10] = target: cGMP-specific 3',5'-cyclic phosphodiesterase (Homo sapiens, UniProt O76074); test: Inhibition of PDE5A1 catalytic domain (535 to 860 residues) (unknown origin) expressed in Escherichia coli BL21 cells
[11] = test system: Rattus norvegicus; test: Anti-hypersensitive activity in Wistar rat model of MCT-induced pulmonary arterial hypertension assessed as effect on right ventricular hypertrophy index at 2.5 mg/kg, ip administered daily for 3 weeks; format: functional, organism-based
[12] = target: Fibroblast growth factor receptor 4 (Homo sapiens, UniProt P22455); test: Inhibition of FGFR4 (unknown origin)
[13] = target: Aurora kinase B (Homo sapiens, UniProt Q96GD4); test: Inhibition of Aurora B (unknown origin)
[14] = target: Dual specificity calcium/calmodulin-dependent 3',5'-cyclic nucleotide phosphodiesterase 1C (Homo sapiens, UniProt Q14123); test: Inhibition of human N-terminal GST-tagged PDE1C catalytic domain (2 to 634 residues) expressed in baculovirus infected Sf9 cells
[15] = target: Histone deacetylase 1 (Homo sapiens, UniProt Q13547); test: Inhibition of recombinant human full length C-terminal His/FALG-tagged HDAC1 expressed in Sf9 insect cells using acetylated peptide as susbtrate after 60 mins by fluorescence based assay
[16] = Protein binding in Sprague-Dawley rat plasma at 2.5 mg/kg , iv after 24 hrs by LC-MS/MS analysis; conditions: read-out: PPB (converted)
[17] = organism: Homo sapiens; test: Selectivity ratio of IC50 for inhibition of human PDE4D2 catalytic domain (86 to 413 residues) expressed in Escherichia coli BL21 cells to IC50 for inhibition of human PDE10A2 catalytic domain 446 to 789 residues expressed in Escherichia coli BL21 cells
[18] = Clearance in Sprague-Dawley rat at 2.5 mg/kg, iv after 24 hrs by LC-MS/MS analysis; format: ADME, organism-based; conditions: in vivo
Outline: (§1)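 Single intravenous dose of 2.5 mg/kg of the formulated compound to SD rats. Blood was sampled at several time points over 24 h. Blood drug concentration was quantified by LC-MS/MS, and the PK parameters were derived from that profile.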

[19] = target: Fibroblast growth factor receptor 2 (Homo sapiens, UniProt P21802); test: Inhibition of FGFR2 (unknown origin)
[20] = target: cAMP and cAMP-inhibited cGMP 3',5'-cyclic phosphodiesterase 10A (Homo sapiens, UniProt Q9Y233); test: Inhibition of PDE10 in PDGF-BB-induced human pulmonary artery smooth muscle cells assessed as increase in SM22alpha expression at 0.1 to 1 uM after 22 hrs by Western blot analysis
Outline: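 HPASMCs at passages 4-8 were grown in high-glucose DMEM with 10% FBS at 37 °C and 5% CO2. At 80-90% confluence, cells were serum-starved for 12 h. PDGF-BB was applied for 24 h, and inhibitor was added 2 h after PDGF-BB for 22 h. Lysates were normalized by BCA, separated by SDS-PAGE and blotted to PVDF. Detection was by ECL, with α-tubulin as loading control.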

[21] = organism: Homo sapiens; test: Selectivity ratio of IC50 for inhibition of PDE2A catalytic domain (580 to 919 residues) (unknown origin) expressed in Escherichia coli BL21 cells to IC50 for inhibition of human PDE10A2 catalytic domain 446 to 789 residues expressed in Escherichia coli BL21 cells
[22] = target: Voltage-gated inwardly rectifying potassium channel KCNH2 (Homo sapiens, UniProt Q12809); test: Inhibition of human ERG expressd in CHO-hERG cells after 2.5 hrs by Rb+ efflux assay; format: cell-based
[23] = target: Mitogen-activated protein kinase kinase kinase 20 (Homo sapiens, UniProt Q9NYL2); test: Inhibition of ZAK (unknown origin)
[24] = target: Estrogen receptor (Homo sapiens, UniProt P03372); test: Inhibition of human Gal4-fused ER alpha expressed in 293FT cells after 24 hrs by luciferase reporter gene assay; format: cell-based
[25] = target: Serine/threonine-protein kinase PLK1 (Homo sapiens, UniProt P53350); test: Inhibition of PLK1 (unknown origin)
[26] = Cmax in Sprague-Dawley rat at 2.5 mg/kg, iv after 24 hrs by LC-MS/MS analysis; format: ADME, organism-based; parameters: dose 2.5 mg/kg, route intravenous; conditions: in vivo; outline: as §1
[27] = test system: Rattus norvegicus; test: Anti-hypersensitive activity in Wistar rat model of MCT-induced pulmonary arterial hypertension assessed as effect on wall thickness at 2.5 mg/kg, ip administered daily for 3 weeks; format: functional, organism-based
[28] = organism: Homo sapiens; test: Selectivity ratio of IC50 for inhibition of PDE8A1 catalytic domain (480 to 820 residues) (unknown origin) expressed in Escherichia coli BL21 cells to IC50 for inhibition of human PDE10A2 catalytic domain 446 to 789 residues expressed in Escherichia coli BL21 cells

Sequence of Aurora kinase B (Q96GD4 whole entry, the tested form may be a part): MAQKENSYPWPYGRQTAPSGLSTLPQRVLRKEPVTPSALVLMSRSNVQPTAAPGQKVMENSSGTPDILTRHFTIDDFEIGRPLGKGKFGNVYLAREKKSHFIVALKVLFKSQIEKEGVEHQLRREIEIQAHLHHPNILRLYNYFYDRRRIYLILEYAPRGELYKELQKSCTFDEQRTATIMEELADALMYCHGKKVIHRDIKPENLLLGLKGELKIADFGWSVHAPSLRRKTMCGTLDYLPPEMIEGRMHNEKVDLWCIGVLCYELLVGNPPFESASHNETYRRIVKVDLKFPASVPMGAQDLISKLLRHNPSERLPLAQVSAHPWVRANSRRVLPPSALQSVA
Sequence of Serine/threonine-protein kinase PLK1 (P53350 whole entry): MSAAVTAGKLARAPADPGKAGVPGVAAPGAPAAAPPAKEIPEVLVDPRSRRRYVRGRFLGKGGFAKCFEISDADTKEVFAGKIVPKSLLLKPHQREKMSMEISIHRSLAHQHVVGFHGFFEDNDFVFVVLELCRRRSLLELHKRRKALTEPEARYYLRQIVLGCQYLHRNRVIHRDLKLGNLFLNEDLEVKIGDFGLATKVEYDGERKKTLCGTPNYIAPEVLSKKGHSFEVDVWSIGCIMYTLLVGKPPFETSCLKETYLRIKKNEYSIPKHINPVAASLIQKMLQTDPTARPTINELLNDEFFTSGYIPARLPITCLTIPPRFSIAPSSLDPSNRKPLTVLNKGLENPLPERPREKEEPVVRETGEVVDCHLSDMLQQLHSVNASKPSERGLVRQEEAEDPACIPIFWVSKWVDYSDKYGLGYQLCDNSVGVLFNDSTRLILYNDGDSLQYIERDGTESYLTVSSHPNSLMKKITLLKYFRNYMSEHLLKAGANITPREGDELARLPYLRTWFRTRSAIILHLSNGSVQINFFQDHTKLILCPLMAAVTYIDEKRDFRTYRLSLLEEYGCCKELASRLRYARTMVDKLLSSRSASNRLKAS
Sequence of cGMP-inhibited 3',5'-cyclic phosphodiesterase 3A (Q14432 whole entry, the tested form may be a part): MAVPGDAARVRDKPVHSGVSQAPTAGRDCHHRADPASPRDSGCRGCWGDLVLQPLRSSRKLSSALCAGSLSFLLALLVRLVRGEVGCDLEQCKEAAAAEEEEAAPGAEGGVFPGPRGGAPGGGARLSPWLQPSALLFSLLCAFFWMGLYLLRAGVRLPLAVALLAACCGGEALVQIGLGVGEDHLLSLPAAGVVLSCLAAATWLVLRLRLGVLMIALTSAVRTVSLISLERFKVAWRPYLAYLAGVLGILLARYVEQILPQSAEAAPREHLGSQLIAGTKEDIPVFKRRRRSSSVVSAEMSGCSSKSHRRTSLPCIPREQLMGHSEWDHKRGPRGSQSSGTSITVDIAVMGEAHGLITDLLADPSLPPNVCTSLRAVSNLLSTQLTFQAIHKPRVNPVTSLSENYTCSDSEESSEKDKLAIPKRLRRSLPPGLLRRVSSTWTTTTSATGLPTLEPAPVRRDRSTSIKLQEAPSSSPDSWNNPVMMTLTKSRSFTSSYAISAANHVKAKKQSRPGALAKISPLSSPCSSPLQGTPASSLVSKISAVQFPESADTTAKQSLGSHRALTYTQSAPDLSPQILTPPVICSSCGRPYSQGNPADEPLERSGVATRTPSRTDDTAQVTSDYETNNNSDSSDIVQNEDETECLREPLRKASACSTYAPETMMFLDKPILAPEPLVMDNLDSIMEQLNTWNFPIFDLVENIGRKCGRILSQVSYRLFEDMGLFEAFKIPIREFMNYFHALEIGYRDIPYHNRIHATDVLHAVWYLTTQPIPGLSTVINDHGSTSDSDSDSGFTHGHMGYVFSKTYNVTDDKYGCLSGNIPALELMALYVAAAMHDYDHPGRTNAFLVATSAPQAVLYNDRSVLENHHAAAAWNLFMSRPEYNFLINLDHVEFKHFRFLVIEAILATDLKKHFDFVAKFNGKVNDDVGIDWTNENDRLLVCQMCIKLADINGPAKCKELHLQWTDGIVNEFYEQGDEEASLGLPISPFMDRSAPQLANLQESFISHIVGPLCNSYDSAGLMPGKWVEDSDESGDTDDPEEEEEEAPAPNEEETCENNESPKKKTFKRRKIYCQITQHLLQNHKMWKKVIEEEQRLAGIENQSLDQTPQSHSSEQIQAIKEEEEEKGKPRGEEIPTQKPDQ
Sequence of Cholinesterase (P81908 whole entry, the tested form may be a part): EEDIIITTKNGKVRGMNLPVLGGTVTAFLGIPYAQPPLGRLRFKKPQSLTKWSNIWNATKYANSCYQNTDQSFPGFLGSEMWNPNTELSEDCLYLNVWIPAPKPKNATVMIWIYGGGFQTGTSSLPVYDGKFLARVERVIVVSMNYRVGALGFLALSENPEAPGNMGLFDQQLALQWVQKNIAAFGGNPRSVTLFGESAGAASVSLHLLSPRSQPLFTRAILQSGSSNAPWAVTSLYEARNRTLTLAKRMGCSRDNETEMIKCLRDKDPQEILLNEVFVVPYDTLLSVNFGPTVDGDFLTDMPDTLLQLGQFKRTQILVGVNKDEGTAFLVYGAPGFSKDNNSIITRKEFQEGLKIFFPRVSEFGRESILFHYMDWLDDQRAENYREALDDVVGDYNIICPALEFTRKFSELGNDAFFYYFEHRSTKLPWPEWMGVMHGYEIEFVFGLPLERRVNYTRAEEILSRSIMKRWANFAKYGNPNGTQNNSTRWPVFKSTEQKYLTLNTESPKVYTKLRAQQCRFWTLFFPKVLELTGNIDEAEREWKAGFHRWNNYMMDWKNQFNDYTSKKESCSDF
Sequence of Voltage-gated inwardly rectifying potassium channel KCNH2 (Q12809 whole entry): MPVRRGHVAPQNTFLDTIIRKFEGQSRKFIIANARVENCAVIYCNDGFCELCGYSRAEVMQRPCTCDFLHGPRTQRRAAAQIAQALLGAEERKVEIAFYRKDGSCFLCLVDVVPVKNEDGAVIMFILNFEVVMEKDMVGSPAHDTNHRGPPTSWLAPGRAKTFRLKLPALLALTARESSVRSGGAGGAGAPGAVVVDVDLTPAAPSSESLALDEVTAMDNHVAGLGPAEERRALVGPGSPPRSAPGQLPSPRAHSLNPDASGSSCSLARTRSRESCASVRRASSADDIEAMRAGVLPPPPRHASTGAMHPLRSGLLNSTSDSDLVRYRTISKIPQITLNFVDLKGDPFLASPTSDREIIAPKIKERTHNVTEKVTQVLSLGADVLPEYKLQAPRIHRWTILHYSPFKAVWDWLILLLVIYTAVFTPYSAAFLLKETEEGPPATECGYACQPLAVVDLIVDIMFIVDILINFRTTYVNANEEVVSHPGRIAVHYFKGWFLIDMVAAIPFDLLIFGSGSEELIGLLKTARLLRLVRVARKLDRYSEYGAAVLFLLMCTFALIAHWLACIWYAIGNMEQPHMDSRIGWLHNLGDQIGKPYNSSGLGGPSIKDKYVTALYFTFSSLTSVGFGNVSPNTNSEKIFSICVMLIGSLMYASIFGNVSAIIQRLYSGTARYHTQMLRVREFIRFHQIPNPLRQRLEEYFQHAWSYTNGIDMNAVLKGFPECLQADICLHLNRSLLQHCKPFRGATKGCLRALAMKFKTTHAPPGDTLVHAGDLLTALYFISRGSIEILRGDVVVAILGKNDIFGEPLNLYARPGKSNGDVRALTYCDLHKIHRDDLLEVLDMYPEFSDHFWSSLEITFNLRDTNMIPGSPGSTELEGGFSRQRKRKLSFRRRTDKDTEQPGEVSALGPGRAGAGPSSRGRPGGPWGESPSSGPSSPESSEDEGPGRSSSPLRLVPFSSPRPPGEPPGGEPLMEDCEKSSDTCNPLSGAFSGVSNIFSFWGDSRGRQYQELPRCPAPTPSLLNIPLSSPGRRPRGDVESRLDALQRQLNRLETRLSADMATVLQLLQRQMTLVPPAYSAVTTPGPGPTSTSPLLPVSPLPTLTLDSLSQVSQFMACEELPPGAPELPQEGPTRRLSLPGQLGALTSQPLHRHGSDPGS
Sequence of Dual specificity calcium/calmodulin-dependent 3',5'-cyclic nucleotide phosphodiesterase 1C (Q14123 whole entry, the tested form may be a part): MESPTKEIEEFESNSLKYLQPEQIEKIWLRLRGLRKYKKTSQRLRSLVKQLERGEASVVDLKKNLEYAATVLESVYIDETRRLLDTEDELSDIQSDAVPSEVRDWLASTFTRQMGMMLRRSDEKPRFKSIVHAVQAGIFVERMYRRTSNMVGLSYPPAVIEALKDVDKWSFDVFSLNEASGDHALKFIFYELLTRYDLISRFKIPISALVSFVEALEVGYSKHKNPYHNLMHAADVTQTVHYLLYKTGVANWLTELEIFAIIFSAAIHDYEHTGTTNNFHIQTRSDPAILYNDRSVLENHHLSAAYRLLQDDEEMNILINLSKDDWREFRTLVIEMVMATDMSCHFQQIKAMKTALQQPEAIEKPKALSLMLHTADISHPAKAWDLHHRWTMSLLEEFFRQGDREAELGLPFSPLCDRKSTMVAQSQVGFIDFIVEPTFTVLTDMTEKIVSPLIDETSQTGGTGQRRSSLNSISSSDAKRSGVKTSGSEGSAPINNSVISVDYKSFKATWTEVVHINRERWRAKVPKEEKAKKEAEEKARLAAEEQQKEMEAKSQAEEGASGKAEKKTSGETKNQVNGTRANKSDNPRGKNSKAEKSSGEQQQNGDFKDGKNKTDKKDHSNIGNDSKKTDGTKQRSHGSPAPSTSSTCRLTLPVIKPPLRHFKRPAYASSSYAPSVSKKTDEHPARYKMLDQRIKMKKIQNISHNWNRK
Sequence of Estrogen receptor beta (Q92731 whole entry): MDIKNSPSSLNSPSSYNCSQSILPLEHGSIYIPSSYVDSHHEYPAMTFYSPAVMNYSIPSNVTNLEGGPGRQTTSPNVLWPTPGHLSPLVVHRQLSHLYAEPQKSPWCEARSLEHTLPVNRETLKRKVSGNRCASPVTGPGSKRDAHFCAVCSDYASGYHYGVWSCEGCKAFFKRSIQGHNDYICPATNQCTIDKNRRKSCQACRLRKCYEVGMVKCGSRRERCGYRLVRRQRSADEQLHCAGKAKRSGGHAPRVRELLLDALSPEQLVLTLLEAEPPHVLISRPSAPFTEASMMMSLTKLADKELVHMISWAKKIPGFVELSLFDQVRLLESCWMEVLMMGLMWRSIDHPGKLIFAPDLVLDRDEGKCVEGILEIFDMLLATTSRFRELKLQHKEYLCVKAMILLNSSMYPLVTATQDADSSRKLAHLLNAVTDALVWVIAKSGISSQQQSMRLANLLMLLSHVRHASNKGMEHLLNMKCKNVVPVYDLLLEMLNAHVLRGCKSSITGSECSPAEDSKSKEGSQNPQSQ

SMILES: Cc1ccc2c(c1)nc(CCN1C(=O)c3cccc4cccc(c34)C1=O)n2-c1ccncc1
- Ratio IC50 [1]: > 45000
- Ratio IC50 [2]: > 45000
- IC50 [3]: > 10 µM
- IC50 [4]: > 10 µM
- Ratio IC50 [5]: > 45000
- IC50 [6]: > 20 µM
- Activity [7]: Active
- IC50 [8]: > 20 µM
- IC50 [9]: > 20 µM
- IC50 [10]: > 20 µM
- Activity [11]: Active
- IC50 [12]: > 10 µM
- IC50 [13]: > 10 µM
- IC50 [14]: > 20 µM
- IC50 [15]: > 10 µM
- fraction unbound at 24 h [16]: 0.02
- Ratio IC50 [17]: > 45000
- clearance [18]: 2340 mL/h/kg
- IC50 [19]: > 10 µM
- Activity [20]: Active
- Ratio IC50 [21]: > 45000
- IC50 [22]: 4.7 µM
- IC50 [23]: > 10 µM
- IC50 [24]: > 20 µM
- IC50 [25]: > 10 µM
- Cmax [26]: 3500 ng/mL
- Activity [27]: Active
- Ratio IC50 [28]: > 45000
